Experimental data taken from ChEMBL document CHEMBL4513216, “Probing the Open Global Health Chemical Diversity Library for Multistage-Active Starting Points for Next-Generation Antimalarials” (ACS Infect Dis, 2020).

Assay: Toxicity liver stage against HepG2, at 10uM
Type: cell-based
Design: test concentration 10 uM, cell line HepG2-A16-CD81EGFP
Settings: human, HepG2-A16-CD81EGFP cells; read-out: INHIBITION
How it was run: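 Uninfected HepG2-A16-CD81EGFP cells, 3 × 10^3 per well, 1536-well, plated on prespotted compound at 10 μM final, parasite-free screening media added to match infected plates; puromycin 10 μM positive, DMSO 0.5% negative; run in parallel with 48 h PbLuc assay at 37 °C, 5% CO2; viability by CellTiter-Glo luminescence, normalized to controls.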

Compound	cytotoxicity at 10 µM [%]
CC(C)(C)NC(=O)c1ccc(COCC(F)(F)F)o1	-0.585
Cc1c(CN2CCCCC2)c(O)n(CCCO)c(=O)c1C#N	-5.03
Fc1ccc(OCc2nnc([C@H]3CCN(Cc4ccncc4)C3)o2)cc1	-1.81
CCCNC(=O)C[C@@H]1CCN(C(=O)c2cccnc2)C[C@@H]1CC	-0.171
CCC(CC)C(=O)n1ccn(S(=O)(=O)c2ccc(C)cc2)c1=O	11.5
Cc1ccc(C)c(-n2ncc(C(=O)NCC3COC(C)(C)O3)c2N)c1 (stereo unspecified)	-4.06
COc1coc(C(=O)Nc2ccncc2)cc1=O	-14.4
O=C1CCSCC(C(=O)NCc2nc(-c3ccccc3)no2)N1 (stereo unspecified)	-4.66
CN(C)C(=O)[C@H]1CC[C@@H]2[C@@H](CCN2C(=O)N(C)C)O1	20.3
COc1ncccc1CN1CC[C@H]2O[C@H](c3nnc(C)o3)CC[C@H]21	15.1
C1CC(CN2CC[C@@H]3O[C@@H](c4nnc(C5CC5)o4)C[C@H]3C2)CCO1	5.35
CC[C@@H]1N(Cc2ccccn2)CCC[C@]12CCC(=O)N2CCOC	8.01
Cc1ccc(N2CCOCC3(CCCN(c4ncc(F)cn4)C3)C2)nn1 (stereo unspecified)	-123
Cc1cc(C)c(C#N)c(N2CCC(Cc3ccccc3)CC2)n1	-11.8
O=S(=O)(NCC1(O)CCOc2ccccc21)c1cccs1 (stereo unspecified)	-16.8
COc1ccc(-c2cc(C(=O)N3N=C(C)CC3(O)C(F)(F)F)[nH]n2)cc1 (stereo unspecified)	1.36
O=C(O)C1CCCN1c1nc(C2CC2)cc(C(F)(F)F)n1 (stereo unspecified)	7.55
COCCCNC(=O)Cn1c(-c2cccc(Cl)c2)nc(C)cc1=O	-8.41
Cn1nccc1C(=O)NCCN1CCC(O)(c2ccc(F)cc2)CC1	1.09
NC(=O)c1cnn2c(C3CCN(CCO)CC3)ccnc12	0.695
CCN(Cc1ccncc1)CC1(C)Cc2c(N)nc(N)nc2O1 (stereo unspecified)	2.15
CS(=O)(=O)N1CC2(CCN(Cc3ccccn3)C2)Cc2ccccc21 (stereo unspecified)	8.08
O=C(O)c1cc(Br)cnc1OCC1CC1	6.43

Compound	cytotoxicity at 10 µM [%]
CCc1ccccc1OCC(=O)Nc1ccnc(OCCN(C)C)c1	17.8
COc1ccc(CNC(c2cccc(F)c2)c2cnn(C)c2)cc1 (stereo unspecified)	4.91
CC(C(=O)NC1CCCC1)S(=O)(=O)Cc1noc(C(C)(C)C)n1 (stereo unspecified)	-9.41
COc1ccncc1NC(=O)C1(c2ccccc2)CC1	2.72
Cc1cc(C(=O)N(C)CCN(C)C(=O)OC(C)(C)C)oc1C	3.51
Cc1ccc(CC(NC(=O)CN(C)C2CC2)c2ccccn2)cc1 (stereo unspecified)	5.33
CCOc1ncccc1CNS(=O)(=O)c1ccc2c(c1)CCO2	7.95
CC(C)Cn1ncc(C(=O)O)c1C1CC1	-14
CCc1ccc(C(COC)NC(=O)c2ccc(F)c(NC(C)=O)c2)o1 (stereo unspecified)	-11.1
COc1cc(CN(C)C(=O)NC2CC2)ccc1SC	-8.01
COc1cc(CN(C)C(=O)NCC(=O)NC(C)C)ccc1SC	-15.5
O=C(CCc1ccsc1)NCC1CCN(Cc2cccs2)CC1	12.9
Cc1ccc(S(C)(=O)=O)cc1C(=O)N(C)Cc1ccco1	0.0194
Cc1nn(C)c(N2CCOCC2)c1CNC(c1ccccc1)C1CC1 (stereo unspecified)	4.45
CCS(=O)(=O)N1CCC(Oc2ccc(C#N)cc2)CC1	16.8
COc1cccc(S(=O)(=O)CCNC(C)Cn2cccn2)c1 (stereo unspecified)	-3.34
Cc1cc(C(C)NC(=O)CCn2nnc3ccccc3c2=O)c(C)o1 (stereo unspecified)	3.81
O=C(NCCCOCC1CC1)Nc1ccc(F)cc1	3.09
CCOCCNC(=O)c1ccc(OC)cc1I	6.53
Cc1cc(C)c(CNc2ncnc3ccccc23)c(=O)[nH]1	17.6
O=c1cc(CNCc2ccc3c(c2)OCO3)nc2ccccn12	-6.17
CCOCCn1nnc(C2(NC(=O)c3ccccc3)CCCC2)n1	21.9
Cc1cc(C)n(CC(=O)N2CCC(c3nc(C)no3)CC2)n1	1.2

Compound	cytotoxicity at 10 µM [%]
CC(C1CC1)N(C(=O)NCCCn1nc2ccccn2c1=O)C1CC1 (stereo unspecified)	-21.4
Cn1cc(-c2ncnc3c2CCN(C(=O)c2cscn2)CC3)cn1	1.15
CCOCC1CN(C(=O)c2cccs2)Cc2cnn(CC3CC3)c21 (stereo unspecified)	-1
CC[C@H](CO)NC(=O)c1coc(COc2ccccc2F)n1	5.21
O=C(c1ccc(-c2ccsc2)nc1)N1CCCN(C2CCCCC2)CC1	6.67
COc1ccccc1OC1CN(Cc2ccc(C(=O)O)cc2)C1	-8.98
CN1CC2(CCN(C(=O)c3cc(-n4cccn4)ccc3Cl)CC2)OC1=O	2.3
Cc1ncsc1CCC(=O)N(C)Cc1nc2ccccc2n1C	-143
Cn1nccc1C(=O)N1CCN(C(=O)C2CC2)[C@@H]2CS(=O)(=O)C[C@@H]21	3.11
O=C(O)[C@H]1C[C@H](C(=O)NC2CC2)CN(Cc2ccc(-c3cc[nH]n3)s2)C1	2.89
COc1cccc2c1OCC(Cc1cnc(N)c(C)c1)C2 (stereo unspecified)	3.36
Cc1nc2c(c(=O)n1C)CCN(C(=O)CCc1ccccc1O)CC2	0.53
CCn1nc(CC(C)C)cc1C(=O)N1CCCC(C#N)C1 (stereo unspecified)	-8.2
Cc1nc(C(=O)N(Cc2c(C)nn(C)c2C)C(C)C)cs1	3.57
Cc1nc(C)n(CC(C)C(=O)N2CCC(CN3CCOCC3)CC2)n1 (stereo unspecified)	0.635
CC(C)c1nccn1C(C)C(=O)NC1CCN(S(C)(=O)=O)CC1 (stereo unspecified)	-2.86
CC(C)[C@@H]1CN(CCOc2ccc(Cl)cc2)C[C@H]1NS(C)(=O)=O	-52.4
COCc1noc(CN2C(=O)OC[C@@H]2C(C)C)n1	-11.8
O=C(Cc1c[nH]c2ccccc12)NCC1CCN(Cc2c[nH]cn2)C1 (stereo unspecified)	2.34
Cc1nc[nH]c1CN1CCN(C(=O)C2(C)CC2)[C@H]2CS(=O)(=O)C[C@H]21	-4.76
CCc1cnc(N)nc1NCCCn1nc(C)nc1C	-1.37
CCCNS(=O)(=O)c1ccc2[nH]c(=O)cc(C)c2c1	-3.37
CN1Cc2ccccc2CC1C(=O)N1CCN(CCS(C)(=O)=O)CC1 (stereo unspecified)	15.1

Compound	cytotoxicity at 10 µM [%]
COCCCC1(CO)CCCN(CCc2ccccc2)C1 (stereo unspecified)	-9.99
CCn1nccc1C(=O)NC(Cn1cccn1)C(C)(C)C (stereo unspecified)	-9.24
O=C(c1cc[nH]n1)N1CCCC(c2cccc(-n3ccnc3)n2)C1 (stereo unspecified)	6.88
CCc1ccsc1C(=O)NCCn1nc2ccccn2c1=O	-12.2
Cc1cc(NC(=O)CN2CCN(c3nccs3)C(C)C2)on1 (stereo unspecified)	-5.35
Cc1n[nH]c(C)c1NC(=O)CN1CCN(c2nccs2)C(C)C1 (stereo unspecified)	-17.6
CCCNC(=O)CCOc1cccc(F)c1	4.75
Cc1nc(C2CCCN(C(=O)c3c[nH]c(C(C)C)n3)C2)no1 (stereo unspecified)	-7.52
NC(=O)C1CCN(C(=O)CCCc2nnc(-c3ccccc3)o2)C1 (stereo unspecified)	-19.8
Cc1ncsc1C(=O)NC1CCN(CCC#N)CC1	-8.87
Cc1nnc(NC(=O)CN2CCc3c(nc(C4CC4)n3C)C2)s1	-8.51
O=C(NCCOCC(F)(F)F)c1ccc(-c2ccccc2)[nH]c1=O	-13.9
CC(C)c1nccn1C1CCCN(C(=O)C2=NN(C)C(=O)CC2)C1 (stereo unspecified)	-24.6
CC(Cn1cccn1)NC(=O)N1CCCN(Cc2cccs2)CC1 (stereo unspecified)	-13.5
COc1ccc(NC(=O)N2CCCC2c2ccncc2)cn1 (stereo unspecified)	0.165
Cc1cc(C[S+]([O-])CC(=O)Nc2c(C)cccc2C)no1 (stereo unspecified)	-9.65
Cc1nn(C)c(N2CCOCC2)c1CNC(c1cccs1)C(C)C (stereo unspecified)	-2.53
CC(C)Oc1cccc(CNC(=O)NC(C)(C(=O)O)c2ccco2)c1 (stereo unspecified)	-2.77
CCCNC(=O)CN1CCC(C(=O)Nc2cnn(CC)c2)CC1	-2.04
Cc1cc(C)n(CC2CCCN2C(=O)c2cnn(C)c2C2CC2)n1 (stereo unspecified)	-0.489
COc1cc(CNC(=O)CNc2cc(Cl)ccc2OC)ccn1	-8.92
CCC1c2ccsc2CCN1C(=O)NCc1ccccn1 (stereo unspecified)	-4.51
O=C1C(NCc2nnc3n2CCCC3)CCN1c1ccccc1 (stereo unspecified)	-11.2

Compound	cytotoxicity at 10 µM [%]
Cc1cc(C)c(CNC(=O)NCC2CCCN2C)c(=O)[nH]1 (stereo unspecified)	-2.14
COCC(=O)NC(C)Cc1cccc(Br)c1 (stereo unspecified)	-8.21
CCc1nnc2n1CCN(CCS(=O)(=O)c1ccccc1)C2	-11.6
FC(F)(F)Cn1ccnc1CN1CCCC1c1noc(C2CC2)n1 (stereo unspecified)	1.78
CN(Cc1nnc(C2CC2)o1)C1CCN(CCCc2cnn(C)c2)C1 (stereo unspecified)	5.27
COCc1nc(C(=O)N2CCCC2c2ccccc2C)cs1 (stereo unspecified)	4.28
Cc1cnn(CCC(=O)N2CCN(c3ncccc3Cl)CC2)c1	2.41
CC(O)CN1CCC(CNCc2cccc(Br)c2)CC1 (stereo unspecified)	-12.1
CN(C)C(=O)c1ccc(CNC(=O)NCCN(C)C2CCCC2)cc1	-5.58
COCCc1noc(CN2CCOC(Cn3nc(C)cc3C)C2)n1 (stereo unspecified)	-6.66
Cc1ncsc1C(=O)N1CCCN(Cc2cscn2)CC1	-9.67
COc1cccc(CCC(=O)N2CCC[C@@H](N)[C@@H]2c2ccccc2F)c1	8.3
CCOc1ccc(C(=O)N2CCN(c3nccn3C)CC2)cc1	5.89
Cc1ccc(CN2CCC(O)(Cn3nc(-c4cccs4)oc3=O)CC2)o1	8.52
NCC1CCC(c2c(C(N)=O)sc3ccccc23)CC1 (stereo unspecified)	1.52
Cn1cc(CN2CCn3cc(CNC(=O)C4CCC4)nc3C2)cn1	-6.66
CC(=O)N1CCC2(CC1)COC(COCc1ccccn1)C2 (stereo unspecified)	-114
CN(C)CCn1c2c(ccc1=O)CC(NC(=O)c1cnccn1)CC2 (stereo unspecified)	-2.4
O=C(c1ccncc1)N1CCC2(CC1)CCN(Cc1ccccn1)C2=O	-3.18
